Reference: the array DNA melting data of Ke et al. (doi:10.1101/2024.01.08.574731)

Experiments:
[1] = folding enthalpy; higher = less favourable; fluorescence melt of hairpins on a sequencing array, two-state fit; conditions: sodium 0.088 M
How it was run: (§1)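 Cy3 fluorescence of library hairpins on a sequenced MiSeq flow cell, with annealed Cy3 and quencher oligos, was imaged in 50 mM Na-HEPES pH 8.0, 25 mM NaCl in 2.5 °C steps up to 60 °C. Signals were normalised to pre-quench Cy3 and to control variants. Melting temperature and folding enthalpy came from bootstrapped two-state fits, inverse-variance combined over four replicates. Fitted temperatures were raised by 9.35 °C to match UV melts.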

[2] = melting temperature; fluorescence melt of hairpins on a sequencing array, two-state fit, raised by 9.35 °C to match UV melts; conditions: sodium 0.088 M
How it was run: as §1

Sequence	folding enthalpy [1] [kcal/mol]	Tm [2] [°C]
GTCCGGCGAAAGCCCGAC (((.(((....))).)))	-20.1	45.2
GGGCTCGCGAAAGCGCCC (((..(((....))))))	-15.7	56.5
GCGAAGATCGC ((((...))))	-13.7	49.5
GCCTCGCGAAAGCGCCGC ((..(((....)))..))	-14.3	36.1
GTGTTCGGAAACGAACAC (((((((....)))))))	-36.3	67.9
GTTAACGAAAGTTCAAC ((((((....))).)))	-12.2	26.5
GCAAACGAAAGTTTATGC ((((((....)))..)))	-17.2	31.9
GGGAGCGGAAACGCCCCC (((.(((....))).)))	-27.4	61.4
GATCATTTAGATGATC ((((((....))))))	-37.4	47.6
GGTAACCGAAAGGTAACC (((.(((....))).)))	-20.8	50.8
GCAGTTGGAAACAGTTGC (((..((....))..)))	-13.8	29.7
GATCTACACCTAGATC ((((((....))))))	-39.5	42.5
CGTTCCCGGAAACGGACG (((..(((....))))))	-21.6	35.3
GATCCATTGGTGGATC ((((((....))))))	-44.4	53
GTCTGGCGAAAGCCGAC (((.(((....))))))	-16	55.8
GATCTGAGAACAGATC ((((((....))))))	-27.5	45.1
GCTCAGCGAAAGCTATGC ((..(((....)))..))	-12.6	36.4
GTAGGCGAAAGCCGCTAC ((((((....)))..)))	-8.76	43.4
GTCATCCGAAAGGACGAC (((.(((....))).)))	-36.4	49.3
GTCCACGAAAGTGGGAC ((((((....))).)))	-13.6	58.3
GCTGTGCGAAAGCTGAGC (((..((....))..)))	-16.6	49.1
GGGTCCGAAAGGAAGCCC ((((((....)))..)))	-18.8	46.9
GATCCCCGGGGGGATC ((((((....))))))	-29.9	66.6

Sequence	folding enthalpy [1] [kcal/mol]	Tm [2] [°C]
GATCCCGAGCGGGATC ((((((....))))))	-40.5	61.6
GCATTGCGAAAGCAGGGC ((..(((....)))..))	-20.7	51
GTAGGCCGAAAGGCGTAC (((.(((....))).)))	-26.5	62.4
GCCATGCGAAAGCATAGC ((.((((....)))).))	-17	51.6
TACCAGAAATGGTA (((((....)))))	-13.3	37.5
GACCCCCGAAAGGGCGTC (((.(((....))).)))	-25.1	55.4
GGCAGCGAAAGCTAGCC ((((((....))).)))	-32.9	62
GTCAGACGAAAGTCAGAC (((.(((....))).)))	-31.5	53.6
GTACGTGGAAACATGTGC (.((.((....)).)).)	-24.4	36.5
GAATGTGGAAACACATTC (((((((....)))))))	-38.6	59.4
GATCAAATCTTGATC ((((((...))))))	-27.8	42
GCGACCGAAAGGTCACGC ((((((....)))..)))	-16.9	61.1
GCGTGGAGACGC ((((....))))	-18.2	55.6
GCTTAGCGAAAGCAATGC ((.(.((....)).).))	-11.7	31.9
GGCTATGGAAACGTAGTC (.(((.(....).))).)	-18.6	32.3
GGAGATGCGAAAGCATCC (((..(((....))))))	-8.76	46.6
GTGTCTGGAAACAGATGC (..((((....))))..)	-20.7	40.2
GTCCTGCGAAAGCATGAC (((.(((....))).)))	-26	49.9
GTTATGGGAAACCATGAC ((.((((....)))).))	-34.4	43.5
GGTAGCGAAAGCTGGACC ((((((....)))..)))	-12.6	37.4
GATCGGCTGACCGATC ((((((....))))))	-40.4	56.2
CGGTCGGAAACGAACCCG ((((((....)))..)))	-19.3	38.2
GCCTCACCGAAAGGTGGC (((..(((....))))))	-8.02	48.9
